# Assay results published in PMC2193645 (The Journal of Experimental Medicine, 1999).
# Columns and labels:
# [1] = test system: splenocytes from APLtg × 3.L2tg mice; assay: Primary T cell proliferation of naive splenocytes to Hb; assay type: cell-based, mouse; conditions: in words
# Procedure, shortened: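 Naive splenocytes from APLtg × 3.L2tg mice or 3.L2tg controls were plated at 5 × 10^5/well with increasing Hb(64–76) peptide concentrations for 48 h. They were then pulsed with 0.4 μCi [3H]TdR for 18 h, harvested and counted. Read-out was mean cpm of triplicate wells per peptide dose, and curves were averaged across several experiments.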
# 3.L2 TCR = conditions: cited from earlier work; for Half-life: longevity of the 3.L2 TCR–APL complex; for Half-life / Kd: BIAcore; for Kd: read-out: K D k off/k on, kinetic
# QC85.5 hybridoma = assay: T cell hybridoma assay; assay type: cell-based, mouse; conditions: IL-2 production; in words
# Procedure, shortened: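 Increasing numbers of splenocytes from transgenic mice were cultured 24 h with QC85.5 hybridoma cells. QC85.5 was raised by immunizing CE/J mice with a position-72 altered Hb peptide, subcloned twice, and recognizes several position-72 variants. IL-2 in supernatant was measured by CTLL-2 proliferation and plotted as CTLL-2 cpm against splenocytes per well. Each point is the mean of triplicate wells.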
# mature 3.L2 T cells [2] = conditions: B cell apoptosis assay; cited from earlier work
# mature 3.L2 T cells [3] = conditions: cited from earlier work; for Effect on mature T cells: ligand class in words
# 3.L2tg thymocytes = assay: Three-color FACS of thymocytes from APLtg × 3.L2tg mice; assay type: in vivo, mouse; conditions: for Interpretation: effect on thymic selection of 3.L2tg T cells: ligand expressed in thymus as mHEL epitope tag, in words
# 3.L2.12 hybridoma = conditions: cited from earlier work
Substance,Response of naive 3.L2tg splenocytes to Hb(64–76) on the selecting background [1],Half-life (3.L2 TCR),Kd (3.L2 TCR),Stimulation of QC85.5 hybridoma by peptide (QC85.5 hybridoma),Relative activity (mature 3.L2 T cells [2]),Effect on mature T cells (mature 3.L2 T cells [3]),Interpretation: effect on thymic selection of 3.L2tg T cells (3.L2tg thymocytes),Binding to the 3.L2 TCR in BIAcore experiments (3.L2 TCR; in words),Increase in percentage of CD4-SP cells with high levels of the 3.L2 TCR over 3.L2tg control (3.L2tg thymocytes; P < 0.01),Reduction of 3.L2.12 stimulation by peptide (3.L2.12 hybridoma),Fold less active than N72(wt) (mature 3.L2 T cells [3])
"GKKVITAFNEGLK [N72(wt), Hb(64–76)]",tolerant to Hb(64–76),10.8 s,12 µM,produce IL-2,100,the strongest agonist,complete negative selection,,,,
"GKKVITAFQEGLK [Ligand Q72, Hb(64–76) N72Q]",,,,stimulated most strongly,none,no effect on mature 3.L2 T cells,enhance the positive selection,no binding can be detected,12%,,
Hb(64–76) N72A [Ligand A72],,<2 s,,produce IL-2,0.0007,a weaker antagonist,modest negative selection,,,,
Hb(64–76) N72E [Ligand E72],,,,,none,no effect on mature T cells,no effect on 3.L2tg T cell development,,,,
Hb(64–76) N72I [Ligand I72],tolerant to Hb(64–76),2.3 to 3.4 s,10 to 20 µM,,0.006,an antagonist,complete negative selection,,,,
Hb(64–76) N72T [Ligand T72],tolerant to Hb(64–76),5.1 s,9.9 µM,produce IL-2,2,a weaker agonist,identical effect,,,50 fold,50 fold
